Results pooled from the literature.
Compare with care: the assays were run in different laboratories.
Target: Voltage-gated inwardly rectifying potassium channel KCNH2 (KCNH2, Homo sapiens, UniProt Q12809)

| SMILES | assay | system | conditions | quantity | result |
| --- | --- | --- | --- | --- | --- |
| COc1cc(N)c(Cl)cc1C(=O)NC1CCN(CCCOc2ccc(F)cc2)CC1OC (stereo not drawn) | ion current, inhibitor, patch clamp | HEK293 | 100 pM, pH 7.4 | inhibition | 3.11% |
| NC/C(=C\F)COc1cccc(Cn2c(=S)[nH]c(=O)c3[nH]cnc32)c1 | ion current, inhibitor | – | 10 µM | inhibition | 3.8% |
| Cn1cc2c(C(=O)O)ccc(NS(=O)(=O)c3ccc(OCC4CCC4)c(Cl)c3)c2n1 | ion current | – | – | IC50 | > 10 µM |
| CC(=O)N1CCC(C(=O)N2CCN3C(=O)c4cc(-c5ccccc5)ccc4NC(=O)C3C2)CC1 (stereo not drawn) | ion current, inhibitor, patch clamp | HEK293 | 10 µM | inhibition | 4% |
| CCCN1CCCC[C@H]1C(=O)Nc1c(C)cccc1C | ion current, inhibitor, patch clamp | – | 100 µM | inhibition | 82.3% |
| CCOC(=O)C1=C(CN2CCC[C@@H]2C(=O)Nc2ccc(B(O)O)cc2)NC(c2nccs2)=N[C@H]1c1ccc(F)cc1Br | ion current, inhibitor, patch clamp | HEK293 | 1 µM, pH 7.4 | inhibition | 14.6% |
| CC(C)(C)c1sc2ncnc(Oc3c(F)cccc3OC(F)(F)F)c2c1-c1ccc(Cl)cc1 | ligand displacement, radioligand | – | 10 µM | inhibition | > 50% |
| COC1=CC(c2ccc[nH]2)=N/C1=C\c1[nH]c(Cc2ccc(OC(F)(F)F)cc2)cc1Cc1ccc(OC(F)(F)F)cc1 | ion current, inhibitor, patch clamp | – | 50 µM | inhibition | 26.6% |
| CN1C[C@H](COc2nccc3c(NCc4ccco4)cc(Cl)nc23)OC1=O | ion current, inhibitor | HEK293 | 30 µM | inhibition | 37.1% |
